From PubChem
Compounds with a hit are over-represented: about 1.9% of the library has one in this group of screens.
MBD2 inh – inhibitors of MBD2 binding to methylated DNA, primary screen, biochemical, TR-FRET, DNA-binding domain, human | 370,000 compounds, 0.31% hits | Methyl-CpG-binding domain protein 2 (Homo sapiens), Q9UBB5 | AID 686964, 2013 | MBD2 binding to methylated oligonucleotide | inhibition, % at 4.4 µM; in the data active = inhibition above about 13%
TDP2 absorb – human TDP2 enzyme inhibitors, primary screen, biochemical, epi absorbance, recombinant enzyme | T5PNP hydrolysis, p-nitrophenol absorbance 415 nm | inhibition, % at 12.8 µM | 370,000 compounds, 0.34% hits | AID 720702, 2013;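 active = inhibition above the mean of all tested compounds plus 3 SD, set per campaign, cut at about 25% in these data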
Target sequence (O95551 whole entry, looked up): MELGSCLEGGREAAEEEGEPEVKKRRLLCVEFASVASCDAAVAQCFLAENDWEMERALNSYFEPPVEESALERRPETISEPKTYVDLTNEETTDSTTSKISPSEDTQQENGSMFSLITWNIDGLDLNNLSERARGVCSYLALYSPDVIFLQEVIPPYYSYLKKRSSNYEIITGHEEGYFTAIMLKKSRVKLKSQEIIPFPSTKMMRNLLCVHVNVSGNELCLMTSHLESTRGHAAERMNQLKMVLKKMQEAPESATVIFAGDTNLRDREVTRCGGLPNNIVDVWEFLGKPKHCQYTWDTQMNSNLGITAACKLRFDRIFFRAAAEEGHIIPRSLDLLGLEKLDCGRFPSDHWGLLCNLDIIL
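Incubation: 2 h at 37 °C; Test system: recombinant human TDP2; Quantity: enzyme 120 nM; Read-out basis: percent inhibition; Medium: 50 mM Tris-HCl pH 7.5 with Mg2+, KCl, DTT, BSA; Repeats: single replicate; Compound: 12.8 µM single point, 1% DMSO; Signal: epi absorbance; Reagent: 5 mM T5PNP chromogenic substrate; Benchmarks: no-enzyme high, DMSO-plus-enzyme low.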
UHRF1 MBD2 ctr – UHRF1 methylated DNA binding inhibitors, primary screen, counter-screen for MBD2 inhibitor project, biochemical, TR-FRET, human UHRF1, single concentration | E3 ubiquitin-protein ligase UHRF1 (Homo sapiens), Q96T88 | UHRF1 binding to methylated oligo | inhibition, % at 4.4 µM | 370,000 compounds, 0.75% hits | AID 687016, 2013; in the data active = inhibition above about 21%;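 note: UHRF1 SRA domain binding a hemimethylated CpG hairpin DNA probe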
Tn7 DDE FP – inhibitors of Tn7 peptide binding to fibrin DD(E), primary screen, biochemical, fluorescence polarization, human fibrin, Tn7 probe; 370,000 compounds, 0.13% hits; AID 720508, 2013; inhibition, % at 8.3 µM; Fibrinogen beta chain (Homo sapiens), P02675; FP displacement of FITC-Tn7 peptide from fibrin DD(E); 0% = median of compound wells per plate;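 active = inhibition above the mean of compounds falling within the control limits plus 3 SD of them, cut at about 14% in these data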
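Assay system: Fibrin-DD(E) protein isolated from polymerized human fibrin clots; read-out basis: percent inhibition; medium: Tris/NaCl/CaCl2 buffer, pH 7.8; signal: FP measurement; incubation: 10 min plus 3 h, room temperature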
DDE Tn6 FP inh – inhibitors of Tn6 peptide binding to fibrin DD(E), primary screen, biochemical, fluorescence polarization, human fibrin, Tn6 probe; Fibrin DD(E) TRITC-Tn6 fluorescence polarization displacement; inhibition, % at 8.3 µM; Fibrinogen beta chain (Homo sapiens), P02675; AID 720509, 2013; 370,000 compounds, 0.21% hits;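 active = inhibition above a per-campaign cutoff: mean of compounds within control limits plus 3 SD, cut at about 15% in these data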
LEDGF integ inh – blockers of LEDGF/p75-dependent integrase strand transfer – biochemical, TR-FRET, high throughput, primary screen; HIV-1 integrase (with human LEDGF/p75); TR-FRET IN-LEDGF/p75 DNA integration, Eu/Cy5; inhibition, % at 3.7 µM; 370,000 compounds, 0.64% hits; AID 743269, 2014;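 active = inhibition above the screen-wide mean plus 3 SD, cut at about 13% in these data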;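 note: signal is the Cy5 over europium emission ratio at 671 and 618 nm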
TDP2 inh conf – human TDP2 enzyme inhibitors, retest, confirmation, biochemical, epi absorbance, recombinant enzyme; shares compounds with TDP2 absorb; absorbance read-out; inhibition, % at 12.8 µM; 1,100 compounds, 22% hits; in the data active = inhibition above about 25%
Large screens that a line does not name were inactive (follow-up assays come after a bar, where shown).

CCC(C)N1CC(C(=O)NC2CCCCC2)CC1=O (centres undefined)	TDP2 absorb 25.1 | TDP2 inh conf inactive
Oc1ccc2ccccc2c1C=NC12CN3CCN(CN(C3)C1)C2	TDP2 absorb 52.9, LEDGF integ inh 23.5 | TDP2 inh conf 35.5
Cc1nn(CCC#N)c(N)c1C1(O)C(=O)Nc2c(Cl)cc(Cl)cc21 (centres undefined)	TDP2 absorb 26.4 | TDP2 inh conf inactive
Oc1ccccc1NCC(O)Cn1ccc2ccccc21 (centres undefined)	none
COC(=O)c1cc(-c2ccc(C)c(C)c2)c(=O)n2c1CCC2	none
COc1ccc(C)cc1NC(=O)CCNC(=O)c1ccco1	TDP2 absorb 26 | TDP2 inh conf inactive
CN1[C@H](Cc2ccccc2)COc2cccc(F)c2S1(=O)=O	none
COc1cccc(N2CCN(C(=O)CCn3nnc4ccccc43)CC2)c1	none
O=C(O)c1ccc(NC2=C(n3nnc4ccccc43)C(=O)c3ccccc3C2=O)cc1	TDP2 absorb 34 | TDP2 inh conf 41
CCOC(=O)c1cccc(-c2cc(C(=O)OC)c3n(c2=O)CCC3)c1	none
CCOCCCNC(=O)Cn1cc2c(n1)-c1c(oc(C(=O)N3CCCC3)c1C)CC2	TDP2 absorb 37.7 | TDP2 inh conf inactive
CCCCCCCC1CC(CSc2ncn[nH]2)OC1=O (centres undefined)	none
O=C1C(Cl)=C(NCCN2CCOCC2)C(=O)c2ccccc21	TDP2 absorb 30.6 | TDP2 inh conf inactive
CCCC/C=C1/C(c2ccccc2)N(Cc2ccc(OC)cc2OC)C2=NC(c3ccccc3)CC(=O)N21 (centres undefined)	none
O=C(Nc1cccs1)OC1CC2CC1[C@H]1CCCCN1C2 (some centres undefined)	none
CSC1=NC(=O)/C(=C\c2cccc3ccccc23)S1	TDP2 absorb 25.0 | TDP2 inh conf inactive
O=C(NC(=S)Nc1ccccc1Cl)c1cncc(Br)c1	TDP2 absorb 27.3 | TDP2 inh conf inactive
Brc1cccc(OCCCNC2CCCC2)c1	TDP2 absorb 26 | TDP2 inh conf inactive
Cc1ccc(-n2nc(C)c3c2OC(N)=C(C#N)C3c2ccccc2F)cc1 (centres undefined)	TDP2 absorb 26 | TDP2 inh conf inactive
Cc1sc(NC(=S)NC(=O)c2ccccc2)c(C#N)c1C	none
Cc1ccc(NC(=O)c2cnccn2)c(C)c1	none
Cc1ccc(CNC(=O)CN(C(=O)C2(C)CC(=O)N=C3C=CC=CN32)c2cc(C)ccc2C)cc1 (centres undefined)	TDP2 absorb 26 | TDP2 inh conf inactive
COc1ccccc1N(CC(=O)NC1CCCCC1)S(=O)(=O)c1cccs1	none
COC(=O)[C@]12C[C@H](CC(=O)N3CCSCC3)C(=O)N(Cc3ccco3)C1=C[C@H](COCc1ccccc1)O[C@@H]2C	none
Cc1[nH]c2ccccc2c1CC(=O)Nc1ccc(Nc2cccnc2)c(-c2cc(F)cc(F)c2)c1	none
CC(C)=CCC/C(C)=C/CC/C(C)=C/CC/C(C)=C/CC1=C(C)C(=O)c2ccccc2C1=O	none
O=C(NN=c1c(=O)c2ccccc2c1=O)c1ccccc1	TDP2 absorb 57 | TDP2 inh conf 78
